What was measured:
[1] = Inhibition of TGFbeta/Smad in TGFbeta-2/activin A-stimulated HEK293 cells preincubated for 2 hrs before stimulation measured after 20 to 22 hrs by firefly/renilla luciferase reporter assay; type: cell-based; conditions: Homo sapiens
Procedure, shortened: (§1)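 HEK293T cells co-transfected with SBE-4 firefly luciferase and TK-driven renilla luciferase plasmids, replated after 12-14 h, rested 2 h, then given compound, DMSO and TGFβ-2 or Activin A (10 ng/mL). Firefly and renilla signals read after 20-22 h by dual luciferase kit. Triplicate wells; data normalized to DMSO (0% inhibition), mean ± SD of 2-4 independent experiments.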

[2] = system: HEK293; experiment: Inhibition of TGFbeta/Smad in TGFbeta-2/activin A-stimulated HEK293 cells preincubated at 2.5 uM for 2 hrs before stimulation measured after 20 to 22 hrs by firefly/renilla luciferase reporter assay; type: cell-based; conditions: Homo sapiens; procedure, shortened: as §1

SMILES	IC50 [1]	inhibition [2]
COC(=O)C1=C(C(=O)OC)C(c2ccc(-c3ccccc3)cc2)C2=C(CC(C)(C)CC2=O)N1 (stereo not drawn)	2010 nM	46%
CCOC(=O)C1=C(C)NC2=C(C(=O)NCC2)C1c1ccc(-c2ccccc2)cc1 (stereo not drawn)	–	21%
CCCNCC1=C(C(=O)OCC)C(c2ccc(-c3ccccc3)cc2)C2=C(CC(C)(C)CC2=O)N1 (stereo not drawn)	1600 nM	57%
CCNC(=O)C1=C(C)NC2=C(C(=O)CC(C)(C)C2)C1c1ccc(-c2ccccc2)cc1 (stereo not drawn)	–	31%
CC1(C)CC(=O)C2=C(C1)NC1=C(C(=O)c3ccccc31)C2c1ccccc1 (stereo not drawn)	–	11%
CCNCC1=C(C(=O)OCC)C(c2ccc(-c3ccccc3)cc2)C2=C(CC(C)(C)CC2=O)N1 (stereo not drawn)	3440 nM	64%
CC1(C)CC(=O)C2=C(C1)NC1=C(C(=O)c3ccccc31)C2c1ccc(-c2ccccc2)cc1 (stereo not drawn)	1260 nM	70%
COC(=O)C1=C(C(=O)O)NC2=C(C(=O)CC(C)(C)C2)C1c1ccc(-c2ccccc2)cc1 (stereo not drawn)	–	4%
CC1=C(C(=O)OCC(C)C)C(c2ccc(-c3ccccc3)cc2)C2=C(CC(C)(C)CC2=O)N1 (stereo not drawn)	420 nM	–
CCOC(=O)C1=C(N)NC2=C(C(=O)CC(C)(C)C2)C1c1ccc(-c2ccccc2)cc1 (stereo not drawn)	1330 nM	61%
CCOC(=O)C1=C(C)NC2=C(C(=O)CC(C)(C)C2)C1c1ccccc1OC(F)(F)F (stereo not drawn)	–	9%
CCOC(=O)C1=C(C)NC2=C(C(=O)CC(C)(C)C2)C1c1ccc(-c2ccc(O)cc2)cc1 (stereo not drawn)	730 nM	74%
CCOC(=O)C1=C(C)NC2=C(C(=O)CC(C)(C)C2)C1c1ccc(-c2ccc(Cl)cc2)cc1 (stereo not drawn)	760 nM	91%
CCOCCOC(=O)C1=C(C)NC(C)=C(C(=O)OCCOCC)C1c1ccccc1OC(F)(F)F	–	4%
CCOC(=O)C1=C(C)NC2=C(C(=O)CC(C)(C)C2)C1c1ccc(-c2ccc(N(C)C)cc2)cc1 (stereo not drawn)	330 nM	95%
CCOC(=O)C1=C(C)NC2=C(C(=O)CC(C)(C)C2)C1c1ccc(-c2ccccc2)cc1 (stereo not drawn)	850 nM	83%
CCN(CC)CCN1C2=C(C(=O)CC(C)(C)C2)C(c2ccccc2)C2=C1CC(C)(C)CC2=O	–	12%
C#Cc1ccc(C2C(C(=O)OCC)=C(C)NC3=C2C(=O)CC(C)(C)C3)cc1 (stereo not drawn)	1710 nM	59%
CCOC(=O)C1=C(C)NC2=C(C(=O)CC(C)(C)C2)C1c1ccc(-c2ccc(F)cc2)cc1 (stereo not drawn)	1230 nM	74%
CCOC(=O)C1=C(C)NC2=C(C(=O)CC(C)(C)C2)C1c1cc(OC)c(OC)c(OC)c1 (stereo not drawn)	–	5%
CCOC(=O)C1=C(C)NC2=C(C(=O)CC(C)(C)C2)C1c1ccccc1 (stereo not drawn)	–	2%
CCC(=O)C1=C(CC)NC2=C(C(=O)CC(C)(C)C2)C1c1ccc(-c2ccccc2)cc1 (stereo not drawn)	1630 nM	62%
CCCC(=O)C1=C(C)NC2=C(C(=O)CC(C)(C)C2)C1c1ccc(-c2ccccc2)cc1 (stereo not drawn)	500 nM	84%
CC1(C)CC(=O)C2=C(C1)NC1=C(C(=O)N(Cc3ccccc3)C1)C2c1ccc(-c2ccccc2)cc1 (stereo not drawn)	870 nM	82%
CC1=C(C(=O)OC2CCCC2)C(c2ccc(-c3ccccc3)cc2)C2=C(CC(C)(C)CC2=O)N1 (stereo not drawn)	1110 nM	77%
CCOC(=O)C1=C(C)NC2=C(C(=O)CC(C)(C)C2)C1c1ccc(-c2ccc(OC(F)(F)F)cc2)cc1 (stereo not drawn)	480 nM	95%
CCOC(=O)C1=C(C)NC2=C(C(=O)CC(C)(C)C2)C1c1ccc(-c2ccncc2)cc1 (stereo not drawn)	6140 nM	27%

SMILES	IC50 [1]	inhibition [2]
CC1(C)CC(=O)C2=C(C1)NC1=C(C(=O)CC(C)(C)C1)C2c1ccccc1	–	21%
CC1=C(C(=O)NCc2ccccc2)C(c2ccc(-c3ccccc3)cc2)C2=C(CC(C)(C)CC2=O)N1 (stereo not drawn)	5190 nM	32%
CCOC(=O)C1=C(C)NC2=C(C(=O)CC(C)(C)C2)C1c1ccc(-c2ccc(S(C)(=O)=O)cc2)cc1 (stereo not drawn)	2760 nM	44%
CCOC(=O)C1=C(C(=O)OCC)C(c2ccc(-c3ccccc3)cc2)C2=C(CC(C)(C)CC2=O)N1 (stereo not drawn)	1800 nM	56%
CCOC(=O)C1=C(COC)NC2=C(C(=O)CC(C)(C)C2)C1c1ccc(-c2ccccc2)cc1 (stereo not drawn)	1890 nM	78%
CCCCC(=O)C1=C(C)NC2=C(C(=O)CC(C)(C)C2)C1c1ccc(-c2ccccc2)cc1 (stereo not drawn)	560 nM	80%
CC1(C)CC(=O)C2=C(C1)NC1=C(C(=O)NC1)C2c1ccc(-c2ccccc2)cc1 (stereo not drawn)	–	28%
CCOC(=O)C1=C(N)NC2=C(C(=O)CC(C)(C)C2)C1c1ccc(C(C)(C)C)cc1 (stereo not drawn)	510 nM	89%
CCOC(=O)C1=C(C)NC2=C(C(=O)CC(C)(C)C2)C1c1ccc(-c2ccc(C(F)(F)F)cc2)cc1 (stereo not drawn)	970 nM	88%
CCN1CC2=C(C1=O)C(c1ccc(-c3ccccc3)cc1)C1=C(CC(C)(C)CC1=O)N2 (stereo not drawn)	5030 nM	25%
CCOC(=O)C1=C(C(=O)O)NC2=C(C(=O)CC(C)(C)C2)C1c1ccc(-c2ccccc2)cc1 (stereo not drawn)	–	0%
C=CCOC(=O)C1=C(C)NC2=C(C(=O)CC(C)(C)C2)C1c1ccc(-c2ccccc2)cc1 (stereo not drawn)	620 nM	91%
CCOC(=O)C1=C(C)NC2=C(C(=O)CC(C)(C)C2)C1c1ccc(-c2ccc(Br)cc2)cc1 (stereo not drawn)	460 nM	94%
CCCOCCOC(=O)C1=C(C)NC2=C(C(=O)CC(C)(C)C2)C1c1ccc(-c2ccccc2)cc1 (stereo not drawn)	–	0%
CCCOC(=O)C1=C(C)NC2=C(C(=O)CC(C)(C)C2)C1c1ccc(-c2ccccc2)cc1 (stereo not drawn)	490 nM	93%
CCOC(=O)C1=C(C)NC2=C(C(=O)CC(C)(C)C2)C1c1ccc(O)c(OC)c1 (stereo not drawn)	–	8%
CC1=C(C#N)C(c2ccc(-c3ccccc3)cc2)C2=C(CC(C)(C)CC2=O)N1 (stereo not drawn)	2950 nM	44%
COC(=O)C1=C(C)NC2=C(C(=O)CC(C)C2)C1c1ccc(-c2ccccc2)cc1 (stereo not drawn)	–	21%
CCOC(=O)C1=C(C)NC2=C(C(=O)CC(C)(C)C2)C1c1ccc(C(C)(C)C)cc1 (stereo not drawn)	–	90%
CCOC(=O)C1=C(C)NC2=C(C(=O)CC(C)(C)C2)C1c1ccc(-c2ccc(C#N)cc2)cc1 (stereo not drawn)	1790 nM	52%
CC1=C(C(=O)OC(C)(C)C)C(c2ccc(-c3ccccc3)cc2)C2=C(CC(C)(C)CC2=O)N1 (stereo not drawn)	670 nM	84%
CCOC(=O)C1=C(C)NC2=C(C(=O)CC(C)(C)C2)C1c1ccc(-c2ccc(C)cc2)cc1 (stereo not drawn)	350 nM	94%
CCOC(=O)C1=C(C)NC2=C(C(=O)CC(C)(C)C2)C1c1ccc(-c2ccc(OC)cc2)cc1 (stereo not drawn)	420 nM	93%
CCCCCCCCCCCCOC(=O)C1=C(C)NC2=C(C(=O)CC(C)(C)C2)C1c1ccc(-c2ccccc2)cc1 (stereo not drawn)	–	0%
CC1(C)CC(=O)C2=C(C1)NC1=C(C(=O)OC1)C2c1ccc(-c2ccccc2)cc1 (stereo not drawn)	4300 nM	37%
CC1=C(C(=O)OC(C)C)C(c2ccc(-c3ccccc3)cc2)C2=C(CC(C)(C)CC2=O)N1 (stereo not drawn)	660 nM	85%
